# Measured values reported in ChEMBL document CHEMBL1148119, “Monoterpene hydroperoxides with trypanocidal activity from Chenopodium ambrosioides” (J Nat Prod, 2002).
# The source made the active and inactive calls. The calls are words filed in the database; no cut-off is given here.
# What was measured:
# Trypanosoma cruzi [1] = assay: Antitrypanosomal activity against Trypanosoma cruzi trypomastigotes infected in human HeLa cells assessed as number of amastigotes per infected cell at 1 ug/mL after 4 days by HeLa cell-infection assay; format: functional
# Summary of the method: (§1)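 HeLa cells (5 × 10^3 cells/mL/well) grown on coverslips 2 days at 37 °C, 5% CO2, then infected with T. cruzi trypomastigotes (1.2 × 10^4 parasites/well). Compound in ethanol (10 µL) added right after infection. Day 4: fixed, Diff-Quik stained, mounted. >200 host cells in random fields scored for % infected cells (>1 amastigote) and mean amastigotes per infected cell. Mean ± SE.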
# Trypanosoma cruzi [2] = assay: Trypanocidal activity against Trypanosoma cruzi Tulahuen epimastigotes assessed as minimal lethal concentration after 24 hrs; format: functional
# Summary of the method: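 Tulahuen epimastigotes kept in GIT medium with hemin (12.4 µM). Parasites in medium (10 µL) incubated with sample in EtOH (5 µL) plus autoclaved saline (185 µL) for 24 h. Motility checked by microscopy (×100). MLC taken as minimum lethal concentration. Duplicates; gentian violet positive control.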
# Trypanosoma cruzi [3] = assay: Antitrypanosomal activity against Trypanosoma cruzi trypomastigotes infected in human HeLa cells assessed as infection rate at 1 ug/mL after 4 days by HeLa cell-infection assay; format: functional; summary of the method: as §1
# Trypanosoma cruzi [4] = assay: Antitrypanosomal activity against Trypanosoma cruzi trypomastigotes infected in human HeLa cells assessed as inhibition of amastigotes proliferation at 1 ug/mL after 4 days by HeLa cell-infection assay; format: functional, organism-based; summary of the method: as §1
# HeLa = assay: Cytotoxicity against human HeLa cells at 10 ug/mL; format: cell-based
# Trypanosoma cruzi [5] = assay: Antitrypanosomal activity against Trypanosoma cruzi trypomastigotes infected in human HeLa cells assessed as inhibition of infection at 1 ug/mL after 4 days by HeLa cell-infection assay; format: functional; design: scale not given: the % may be the effect or the level left; summary of the method: as §1
# Trypanosoma cruzi [6] = assay: Trypanocidal activity against Trypanosoma cruzi Tulahuen epimastigotes up to 400 uM after 24 hrs; format: functional, organism-based
# Summary of the method: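 Tulahuen epimastigotes maintained in GIT medium with hemin (12.4 μM). Parasite suspension incubated 24 h with sample in EtOH plus autoclaved saline. Motility checked by microscopy (×100) and minimum lethal concentration (MLC) recorded. Duplicate assays; gentian violet positive control.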
Compound,Activity (Trypanosoma cruzi [1]),MLC (Trypanosoma cruzi [2]),Activity (Trypanosoma cruzi [3]),Activity (Trypanosoma cruzi [4]),Activity (HeLa),Activity (Trypanosoma cruzi [5]),Activity (Trypanosoma cruzi [6])
C=C(C)[C@H]1CCC(=C)[C@H](OO)C1,18.6,1.6 µM,4.4%,inactive,Toxic,63%,–
C=C(C)[C@H]1CCC(=C)[C@@H](O)C1,–,–,–,–,–,–,inactive
C=C(C)[C@@H]1C=C[C@](C)(OO)CC1,19.1,3.1 µM,1.5%,inactive,Toxic,88%,–
C=C(C)[C@@H]1C=C[C@](C)(O)CC1,–,–,–,–,–,–,inactive
CC(C)C12C=CC(C)(CC1)OO2 (stereo unspecified) [ASCARIDOLE],22.8,23 µM,8.5%,inactive,–,–,–
CN(C)c1ccc(C(=C2C=CC(=[N+](C)C)C=C2)c2ccc(N(C)C)cc2)cc1.[Cl-] [GENTIAN VIOLET],–,6.3 µM,–,–,–,–,–
Oc1ncnc2[nH]ncc12 [ALLOPURINOL],10.9,–,7%,inactive,–,–,–
C=C(C)[C@H]1CCC(=C)[C@@H](OO)C1,–,1.2 µM,–,–,–,–,–
C=C(C)[C@@H]1C=C[C@@](C)(OO)CC1,12,0.8 µM,0.13%,inactive,Toxic,Active,–
C=C(C)[C@@H]1C=C[C@@](C)(O)CC1,–,–,–,–,–,–,inactive
C=C(C)[C@H]1CCC(=C)[C@H](O)C1,–,–,–,–,–,–,inactive
